High-throughput results (PubChem)
MBD2 DNA inh = inhibitors of MBD2 binding to methylated DNA, primary screen, biochemical, TR-FRET, DNA-binding domain, human; Methyl-CpG-binding domain protein 2 (Homo sapiens), Q9UBB5; MBD2 binding to methylated oligonucleotide; inhibition, % at 4.4 µM; 0.31% of 370,000 active; AID 686964, 2013; in the data active = inhibition above about 13%
LEDGF integ inh = blockers of LEDGF/p75-dependent integrase strand transfer – biochemical, TR-FRET, high throughput, primary screen; HIV-1 integrase (with human LEDGF/p75); TR-FRET IN-LEDGF/p75 DNA integration, Eu/Cy5; inhibition, % at 3.7 µM; 0.64% of 370,000 active;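 active = inhibition above the screen-wide mean plus 3 SD, cut at about 13% in these data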;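 note: signal is the Cy5 over europium emission ratio at 671 and 618 nm; 0% = plate median of compound wells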
TDP2 inh = human TDP2 enzyme inhibitors, primary screen, biochemical, epi absorbance, recombinant enzyme; 0.34% of 370,000 active; Tyrosyl-DNA phosphodiesterase 2 (Homo sapiens), O95551; T5PNP hydrolysis, p-nitrophenol absorbance 415 nm; AID 720702, 2013; inhibition, % at 12.8 µM;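 active = inhibition above the mean of all tested compounds plus 3 SD, set per campaign, cut at about 25% in these data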;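 note: 0% = DMSO with enzyme and 100% = buffer with substrate but no TDP2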
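Test system: Human TDP2 enzyme | Reagent: 5 mM T5PNP | Compound dosing: 12.8 µM single point, 1% DMSO | Incubation: Enzyme reaction with compound for 2 h at 37 °C | Technique: p-Nitrophenol epi absorbance | Read-out: % inhibition relative to enzyme-containing and enzyme-free wells | Benchmarks: High control without enzyme, low control DMSO plus TDP2 | Replicates: Singlicate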
PRMT1 FP inh = PRMT1 methyltransferase inhibitors, primary screen, biochemical, fluorescence polarization. Protein arginine N-methyltransferase 1 (Homo sapiens), Q99873. recombinant PRMT1, activity-based probe fluorescence polarization. inhibition, % at 2.79 µM. 1.3% of 370,000 active. AID 652257, 2013;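 active = inhibition above about 21% made by adding two undisclosed values, limit read from the data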
SIAE primary = human SIAE inhibitors, primary screen, biochemical, fluorescence polarization, FP-Rh probe, 1536-well HTS; 0.69% of 370,000 active; inhibition, % at 9.66 µM; SIAE FP-Rh probe binding; AID 1053197, 2014; Sialate O-acetylesterase (Homo sapiens), Q9HAT2;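 active = inhibition above a cutoff: mean of compounds within the control limits plus 3 SD of those, cut at about 17% in these data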;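 note: 0% = plate median of compound wells and 100% = probe without SIAE protein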
Target sequence (Q9HAT2 whole entry, looked up): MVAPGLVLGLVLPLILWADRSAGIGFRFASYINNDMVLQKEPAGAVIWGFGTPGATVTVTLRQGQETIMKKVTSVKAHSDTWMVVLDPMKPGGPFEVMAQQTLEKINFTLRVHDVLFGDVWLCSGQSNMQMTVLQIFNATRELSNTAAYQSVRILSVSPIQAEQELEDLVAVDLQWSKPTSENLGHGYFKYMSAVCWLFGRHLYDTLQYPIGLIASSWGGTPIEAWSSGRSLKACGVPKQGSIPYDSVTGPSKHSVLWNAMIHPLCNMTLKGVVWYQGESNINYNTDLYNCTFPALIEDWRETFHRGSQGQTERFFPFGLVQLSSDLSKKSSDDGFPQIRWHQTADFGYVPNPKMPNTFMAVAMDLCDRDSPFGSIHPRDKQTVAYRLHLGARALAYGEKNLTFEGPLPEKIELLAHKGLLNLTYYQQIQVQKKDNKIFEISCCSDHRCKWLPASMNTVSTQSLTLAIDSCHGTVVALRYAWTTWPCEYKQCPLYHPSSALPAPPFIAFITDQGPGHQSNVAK
UHRF1 binding = UHRF1 methylated DNA binding inhibitors, primary screen, counter-screen for MBD2 inhibitor project, biochemical, TR-FRET, human UHRF1, single concentration. E3 ubiquitin-protein ligase UHRF1 (Homo sapiens), Q96T88. UHRF1 binding to methylated oligo. inhibition, % at 4.4 µM. 0.75% of 370,000 active. AID 687016, 2013; in the data active = inhibition above about 21%;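 note: UHRF1 SRA domain binding a hemimethylated CpG hairpin DNA probe; 0% = median of test compound wells and 100% = reference inhibitor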
PRMT1 inh conf = PRMT1 methyltransferase inhibitors, confirmation, biochemical, fluorescence polarization, triplicate; shares compounds with PRMT1 FP inh; recombinant His-PRMT1, activity-based probe fluorescence polarization; inhibition, % at 2.79 µM; 42% of 3,300 active; AID 687036, 2013;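 active = mean inhibition across replicates above the hit cutoff derived for the earlier primary screen, cut at about 22% in these data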
IN multimer up = HIV-1 IN multimer formation enhancers, counter-screen for LEDGF/p75 integration inhibitor project, biochemical, TR-FRET | shares compounds with LEDGF integ inh | activation, % at 7.7 µM | 17% of 2,000 active | TR-FRET HIV-1 integrase multimerization; in the data active = activation above about 8.9%
TR-FRET interf = TR-FRET optical interference artefacts, confirmation, artefact control for LEDGF/p75-dependent integration inhibitor project, biochemical, HIV-1 IN multimerization | shares compounds with LEDGF integ inh | TR-FRET optical interference counterscreen | inhibition, % at 7.7 µM | 2,000 tested, under 10 active | AID 1053135, 2014;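 active = inhibition above the mean over all tested compounds plus 3 SD, which no compound reached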;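 note: 0% = integrase with antibodies and DMSO and 100% = antibodies without integrase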
LEDGF integ conf = inhibitors of HIV-1 IN-LEDGF/p75 DNA integration, confirmation, biochemical, TR-FRET; shares compounds with LEDGF integ inh; TR-FRET LEDGF/p75-dependent HIV-1 integration; inhibition, % at 3.7 µM; 36% of 2,000 active; AID 1053136, 2014; in the data active = inhibition above about 14%
SIAE confirm = human SIAE inhibitors, retest, confirmation, biochemical, fluorescence polarization, FP-Rh probe, triplicate; AID 1117263, 2014; inhibition, % at 9.66 µM; shares compounds with SIAE primary; SIAE FP-Rh activity-based probe; 13% of 2,300 active;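 active = mean inhibition of the replicates above the hit cutoff set in the primary screen, cut at about 17% in these data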;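 note: 0% = SIAE with DMSO and probe and 100% = probe without SIAE; inhibitors lower polarization as more probe stays unbound to SIAE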
The depositor's hits bear a star. Rows were chosen to be rich in hits. Some 3.3% of all compounds tested hit in one or more screens of this group.

Screening O=[N+]([O-])c1ccc(N/N=C/c2ccc(O)c(O)c2O)c(S(=O)(=O)N2CCOCC2)c1 returned MBD2 DNA inh -9, LEDGF integ inh 50*, TDP2 inh -8, PRMT1 FP inh 35*, SIAE primary 28*, UHRF1 binding -2, PRMT1 inh conf 56*, IN multimer up 3, TR-FRET interf -17, LEDGF integ conf 36* and SIAE confirm -3.
`CSC1=NSC2=NC(=O)/C(=C/c3coc4ccccc4c3=O)C(=N)N12` gave MBD2 DNA inh 1, LEDGF integ inh 3, TDP2 inh -8, PRMT1 FP inh 17, SIAE primary -29 and UHRF1 binding -8.
For Cc1nnsc1C(=O)NNc1c(Cl)cccc1Cl the results were MBD2 DNA inh -5, LEDGF integ inh -1, TDP2 inh -2, PRMT1 FP inh 6, SIAE primary 1 and UHRF1 binding 1.
For Cc1nc(N)sc1-c1csc(Nc2cccc(O)c2)n1 the results were MBD2 DNA inh -5, LEDGF integ inh 7, TDP2 inh -9, PRMT1 FP inh 25*, SIAE primary 17*, UHRF1 binding -5, PRMT1 inh conf 5 and SIAE confirm -3.
`Cc1cc(C)nc(SCC(=O)Nc2ccc(S(=O)(=O)Nc3ncccn3)cc2)n1` gave MBD2 DNA inh -2, LEDGF integ inh 0, TDP2 inh 1, PRMT1 FP inh 0, SIAE primary 0 and UHRF1 binding -2.
`CCN1CCN(C(c2cc3cccc(C)c3[nH]c2=O)c2nnnn2Cc2ccccc2)CC1` (stereo not drawn) gave MBD2 DNA inh -4, LEDGF integ inh 7, TDP2 inh 0, PRMT1 FP inh 6, SIAE primary -1 and UHRF1 binding 1.
Screening O=S(=O)(c1ccccc1Br)N(Cc1cn(CC2CCCCC2)nn1)C1CC1 returned MBD2 DNA inh -4, LEDGF integ inh -4, TDP2 inh 1, PRMT1 FP inh -2, SIAE primary -2 and UHRF1 binding -1.
For Cc1cccc(N=C2NC(=O)/C(=C/C=C/c3ccco3)S2)c1 the results were MBD2 DNA inh 2, LEDGF integ inh 26*, TDP2 inh -16, PRMT1 FP inh 28*, SIAE primary 15, UHRF1 binding 12, PRMT1 inh conf 9, IN multimer up 5, TR-FRET interf -27 and LEDGF integ conf 55*.
Screening O=C(N/N=C/c1c(O)n(Cc2ccco2)c(=O)[nH]c1=O)c1ccccc1 returned MBD2 DNA inh -5, LEDGF integ inh 53*, TDP2 inh -9, PRMT1 FP inh 33*, SIAE primary 15, UHRF1 binding 34*, PRMT1 inh conf 0, IN multimer up 13*, TR-FRET interf -64 and LEDGF integ conf 6.
